According to ChEMBL document CHEMBL4257441, “Protection effect of intracellular melanin from Lachnum YM156 and Haikunshenxi capsule combination on adenine-induced chronic renal failure in mice” (Medchemcomm, 2017):

Experiments:
[1] = test system: Mus musculus; assay: Protective effect against adenine-induced chronic renal failure in ig dosed Kunming mouse assessed as decrease in blood urea nitrogen levels in serum administered as qd for 4 successive weeks with haikunshenxi capsule by diacetyl oxime method; assay type: functional, organism-based
In short: (§1)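 Adenine-fed CRF model in male Kunming mice (20 ± 5 g) housed at 18–20 °C on a 12 h light/dark cycle. Oral dosing at 100 or 200 mg kg–1, with or without Haikunshenxi capsule; ten mice per group. Serum creatinine, BUN, total protein and albumin measured, each group compared with the model group.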

[2] = test system: Mus musculus; assay: Protective effect against adenine-induced chronic renal failure in ig dosed Kunming mouse assessed as increase in total protein levels in serum administered as qd for 4 successive weeks with haikunshenxi capsule by coomassie brilliant blue method; assay type: functional, organism-based; in short: as §1
[3] = test system: Mus musculus; assay: Protective effect against adenine-induced chronic renal failure in ig dosed Kunming mouse assessed as increase in albumin levels in serum administered as qd for 4 successive weeks with haikunshenxi capsule by bromocresol green colorimetric method; assay type: functional, organism-based; in short: as §1
[4] = test system: Mus musculus; assay: Protective effect against adenine-induced chronic renal failure in Kunming mouse assessed as weight growth rate at 100 mg/kg, ig qd administered for 4 successive weeks measured 24 hrs post last dose (reference value: 32.42 +/- 1.43%); assay type: functional
In short: (§2)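 Male Kunming mice (20 ± 5 g) were housed on a 12 h light/dark cycle at 18–20 °C. Chronic renal failure was induced by long-term dietary adenine. The melanin was given orally at 100 or 200 mg kg–1, alone or with Haikunshenxi capsule as positive drug, with ten mice per group. Weight growth rate (%) and kidney index (mg g–1) were recorded.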

[5] = test system: Mus musculus; assay: Protective effect against adenine-induced chronic renal failure in Kunming mouse assessed as kidney index at 200 mg/kg, ig qd administered for 4 successive weeks measured 24 hrs post last dose (reference value: 1.94 +/- 0.03 mg/g); assay type: functional; in short: as §2
[6] = test system: Mus musculus; assay: Protective effect against adenine-induced chronic renal failure in Kunming mouse assessed as kidney index at 100 mg/kg, ig qd administered for 4 successive weeks with haikunshenxi capsule measured 24 hrs post last dose (reference value: 1.94 +/- 0.03 mg/g); assay type: functional; in short: as §2
[7] = test system: Mus musculus; assay: Protective effect against adenine-induced chronic renal failure in Kunming mouse assessed as nephridial SOD levels at 200 mg/kg, ig qd administered for 4 successive weeks with haikunshenxi capsule by hydroxylamine method (reference value: 30.45 +/- 1.12 U/mg); assay type: functional
[8] = test system: Mus musculus; assay: Protective effect against adenine-induced chronic renal failure in Kunming mouse assessed as nephridial CAT levels at 200 mg/kg, ig qd administered for 4 successive weeks by visible spectrometry method (reference value: 44.13 +/- 1.25 U/mg); assay type: functional
[9] = test system: Mus musculus; assay: Protective effect against adenine-induced chronic renal failure in Kunming mouse assessed as nephridial CAT levels at 100 mg/kg, ig qd administered for 4 successive weeks with haikunshenxi capsule by visible spectrometry method (reference value: 44.13 +/- 1.25 U/mg); assay type: functional
[10] = test system: Mus musculus; assay: Protective effect against adenine-induced chronic renal failure in Kunming mouse assessed as nephridial GSH levels at 100 mg/kg, ig qd administered for 4 successive weeks by colorimetric method (reference value: 3.05 +/- 0.11 mg/g); assay type: functional
[11] = test system: Mus musculus; assay: Protective effect against adenine-induced chronic renal failure in Kunming mouse assessed as nephridial MDA levels at 100 mg/kg, ig qd administered for 4 successive weeks by thiobarbituric acid method (reference value: 5.05 +/- 0.15 nmol/ml); assay type: functional
[12] = test system: Mus musculus; assay: Protective effect against adenine-induced chronic renal failure in ig dosed Kunming mouse assessed as increase in nephridial SOD levels administered as qd for 4 successive weeks by hydroxylamine method; assay type: functional, organism-based
In short: (§3)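 Male Kunming mice (20 ± 5 g) given dietary adenine to induce CRF, then dosed orally at 100 or 200 mg kg–1, with or without Haikunshenxi capsule; n = 10 per group. Kidney homogenate assayed for SOD and CAT (U mg–1 protein), GSH-Px (U L–1), GSH (mg g–1 protein) and MDA (nmol mL–1).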

[13] = test system: Mus musculus; assay: Protective effect against adenine-induced chronic renal failure in ig dosed Kunming mouse assessed as increase in nephridial CAT levels administered as qd for 4 successive weeks by visible spectrometry method; assay type: functional, organism-based; in short: as §3
[14] = test system: Mus musculus; assay: Protective effect against adenine-induced chronic renal failure in ig dosed Kunming mouse assessed as increase in nephridial SOD levels administered as qd for 4 successive weeks with haikunshenxi capsule by hydroxylamine method; assay type: functional, organism-based; in short: as §3
[15] = test system: Mus musculus; assay: Protective effect against adenine-induced chronic renal failure in ig dosed Kunming mouse assessed as increase in nephridial GSH-PX levels administered as qd for 4 successive weeks with haikunshenxi capsule by colorimetric method; assay type: functional, organism-based; in short: as §3
[16] = test system: Mus musculus; assay: Protective effect against adenine-induced chronic renal failure in Kunming mouse assessed as nephridial TNF-alpha levels at 100 mg/kg, ig qd administered for 4 successive weeks (reference value: 250.15 +/- 8.10 pg/ml); assay type: functional
[17] = test system: Mus musculus; assay: Protective effect against adenine-induced chronic renal failure in Kunming mouse assessed as nephridial TNF-alpha levels at 100 mg/kg, ig qd administered for 4 successive weeks with haikunshenxi capsule (reference value: 250.15 +/- 8.10 pg/ml); assay type: functional
[18] = test system: Mus musculus; assay: Protective effect against adenine-induced chronic renal failure in Kunming mouse assessed as nephridial IL-1beta levels at 200 mg/kg, ig qd administered for 4 successive weeks (reference value: 18.34 +/- 0.25 pg/ml); assay type: functional
[19] = test system: Mus musculus; assay: Protective effect against adenine-induced chronic renal failure in Kunming mouse assessed as nephridial IL-1beta levels at 100 mg/kg, ig qd administered for 4 successive weeks with haikunshenxi capsule (reference value: 18.34 +/- 0.25 pg/ml); assay type: functional
[20] = test system: Mus musculus; assay: Protective effect against adenine-induced chronic renal failure in Kunming mouse assessed as nephridial IL-1beta levels at 200 mg/kg, ig qd administered for 4 successive weeks with haikunshenxi capsule (reference value: 18.34 +/- 0.25 pg/ml); assay type: functional
[21] = test system: Mus musculus; assay: Protective effect against adenine-induced chronic renal failure in Kunming mouse assessed as nephridial IL-6 levels at 200 mg/kg, ig qd administered for 4 successive weeks (reference value: 20.85 +/- 0.11 pg/ml); assay type: functional
[22] = test system: Mus musculus; assay: Protective effect against adenine-induced chronic renal failure in Kunming mouse assessed as nephridial iNOS levels at 100 mg/kg, ig qd administered for 4 successive weeks (reference value: 1.98 +/- 0.12 U/mg); assay type: functional
[23] = test system: Mus musculus; assay: Protective effect against adenine-induced chronic renal failure in ig dosed Kunming mouse assessed as decrease in nephridial TNF-alpha levels administered as qd for 4 successive weeks; assay type: functional, organism-based
In short: (§4)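 CRF model made by chronic dietary adenine in male Kunming mice (20 ± 5 g); oral dosing at 100 or 200 mg kg–1, alone or with Haikunshenxi capsule; ten mice per group. Kidney tissue TNF-α, IL-1β and IL-6 measured as pg per mg protein, and iNOS activity as U mg–1 protein.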

[24] = test system: Mus musculus; assay: Protective effect against adenine-induced chronic renal failure in ig dosed Kunming mouse assessed as decrease in nephridial iNOS levels administered as qd for 4 successive weeks; assay type: functional, organism-based; in short: as §4
[25] = test system: Mus musculus; assay: Protective effect against adenine-induced chronic renal failure in ig dosed Kunming mouse assessed as decrease in nephridial TNF-alpha levels administered as qd for 4 successive weeks with haikunshenxi capsule; assay type: functional, organism-based; in short: as §4

For `Cc1c(=O)c(=O)c2c3c[nH]c4c(C)c(=O)c(=O)c(c5c[nH]c1c52)c43`, the Activity [1] was “Dose-dependent effect”, the Activity [2] was “Dose-dependent effect” and the Activity [3] was “Dose-dependent effect”. The Activity [4] was 50.12%, the Activity [5] was 1.35 mg/g and the Activity [6] was 1.18 mg/g. It also gave an Activity [7] of 48.58 U/mg, an Activity [8] of 64.45 U/mg and an Activity [9] of 74.25 U/mg. The Activity [10] was 4.19 mg/g, the Activity [11] was 3.95 nmol/mL and the Activity [12] was “Dose-dependent effect”. For the same compound, the Activity [13] was “Dose-dependent effect”, the Activity [14] was “Dose-dependent effect” and the Activity [15] was “Dose-dependent effect”. For the same compound, the Activity [16] was 218.12 pg/mL, the Activity [17] was 98.13 pg/mL and the Activity [18] was 16.03 pg/mL. For the same compound, the Activity [19] was 14.51 pg/mL, the Activity [20] was 13.81 pg/mL and the Activity [21] was 14.16 pg/mL. The Activity [22] was 1.79 U/mg, the Activity [23] was “Dose-dependent effect” and the Activity [24] was “Dose-dependent effect”. For the same compound, the Activity [25] was “Dose-dependent effect”.
